Experimental findings from ChEMBL document CHEMBL5678798 (Clin Cancer Res, 2009) are described below.

Data set [1] has as its target Cytoplasmic tyrosine-protein kinase BMX (Homo sapiens, UniProt P51813). Put plainly: Inhibition of N-terminal His6-tagged recombinant full-length human BMX expressed in baculovirus infected Sf21 cells by filter binding assay.
A further data set is filed under the species Rattus norvegicus. Put plainly: Inhibition of recombinant rat AMPK at 0.3 uM by filter binding assay relative to control.
In data set [2] the target is Inhibitor of nuclear factor kappa-B kinase subunit alpha (Homo sapiens, UniProt O15111). In words: Inhibition of IKK1 (unknown origin).
Data set [3] addresses Serine/threonine-protein kinase B-raf (Homo sapiens, UniProt P15056, V600E). In words: Inhibition of B-Raf V600E mutant (unknown origin).
The target of data set [4] is Death-associated protein kinase 2 (Homo sapiens) (UniProt Q9UIK4). Put plainly: Inhibition of N-terminal GST-tagged recombinant human full length DAPK2 expressed in baculovirus infected Sf21 cells at 0.3 uM by filter binding assay relative to control. The method, boiled down:
(§1)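 Outsourced single-concentration screen in a commercial panel of 233 protein kinases, run as radiometric filter-binding activity assays. Test agent was tested at 0.3 or 3 µmol/L, as given in each line, from a 10 mmol/L DMSO stock. Activity is expressed as percent inhibition relative to control.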

In a further data set the test system is COLO 205. In words: Induction of cell cycle arrest in human COLO 205 cells assessed as cells accumulation at G2 phase at 1 umol/L incubated for 48 hrs by propidium iodide staining based flow cytometric analysis (reference value: 22%). In kind it is functional. The following applies: dose 1 µmol/L, at 1 µM. The method, boiled down: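 COLO 205, MCF-7 or NCI-H929 cells seeded in 96-well plates overnight at 37°C, then exposed to DMSO or increasing compound concentrations for 24 or 48 h. Fixed and stained with propidium iodide (Vindelov method), then analysed by flow cytometry for sub-G1, G1, S and G2-M fractions. Experiment repeated twice.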

Data set [5] in a line: Inhibition of CDK2/CyclinA (unknown origin). On the set-up: species or system Homo sapiens.
Data set [6] has as its target Serine/threonine-protein kinase BRSK1 (Homo sapiens) (UniProt Q8TDC3). Put plainly: Inhibition of N-terminal 6His-tagged recombinant human BrSK1 (2 to end residues) expressed in baculovirus infected Sf21 cells at 0.3 uM by filter binding assay relative to control. Put shortly:
(§2)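 KinaseProfiler panel of 233 kinases: radiometric filter-binding activity assays with compound at 0.3 or 3 µmol/L. Read-out is percent inhibition.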

The target in data set [7] is Vascular endothelial growth factor receptor 2 (Homo sapiens, UniProt P35968). Put plainly: Inhibition of VEGFR2 (unknown origin).
The target of data set [8] is Receptor-type tyrosine-protein kinase FLT3 (Homo sapiens, UniProt P36888). In words: Inhibition of N-terminal GST tagged recombinant human Flt3 (564 to end residues) expressed in Sf21 cells by filter binding assay.
Data set [9] can be described thus: Toxicity in nu/nu CD-1 mouse implanted with mouse NIH-3T3/LISN cells assessed as reduction in body weight at 30 mg/kg, po for 21 days. In kind it is organism-based. The conditions noted are these: in vivo, 504 h, time 21 day.
Data set [10] in a line: Inhibition of recombinant mouse N-terminal 6His-tagged full length P110alpha/full length mouse […] expressed in baculovirus infected Sf21 cells at 0.3 uM by filter binding assay relative to control. The following applies: condition cancer.
In data set [11] the target is Serine/threonine-protein kinase TBK1 (Homo sapiens) (UniProt Q9UHD2). In words: Inhibition of N-terminal His6-tagged recombinant full-length human TBK1 expressed in baculovirus infected Sf21 cells at 3 uM by filter binding assay relative to control. Put shortly:
as §1

The target of data set [12] is Protein-tyrosine kinase 2-beta (Homo sapiens) (UniProt Q14289). Put plainly: Inhibition of N-Terminal His6-tagged recombinant full-length human Pyk2 expressed in baculovirus infected Sf21 cells at 3 uM by filter binding assay relative to control. Put shortly:
as §2

In data set [13] the target is PAS domain-containing serine/threonine-protein kinase (Homo sapiens, UniProt Q96RG2). Put plainly: Inhibition of human PASK by filter binding assay.
Data set [14] has as its target 3-phosphoinositide-dependent protein kinase 1 (PDPK1) (Homo sapiens) (UniProt O15530). Put plainly: Inhibition of N-terminal His6-tagged recombinant human PDK1 (52 to end residues) expressed in baculovirus infected Sf21 cells at 0.3 uM by filter binding assay relative to control.
In data set [15] the target is Serine/threonine-protein kinase Nek3 (Homo sapiens) (UniProt P51956). In words: Inhibition of N-terminal 6His-tagged recombinant full length human NEK3 expressed in baculovirus infected Sf21 cells at 0.3 uM by filter binding assay relative to control. Put shortly:
as §2

Data set [16] deals with Mitogen-activated protein kinase kinase kinase 9 (Homo sapiens) (UniProt P80192). In words: Inhibition of N-terminal 6His-tagged recombinant human MLK1 (134 to 414 residues) expressed in baculovirus infected Sf21 cells at 3 uM by filter binding assay relative to control. Put shortly: as §1
In data set [17] the target is Receptor tyrosine-protein kinase erbB-4 (Homo sapiens, UniProt Q15303). Put plainly: Inhibition of ErbB4 (unknown origin).
The target of data set [18] is Activated CDC42 kinase 1 (Homo sapiens) (UniProt Q07912). In words: Inhibition of N-terminal GST-tagged recombinant human ACK1 (1 to 389 residues) expressed in baculovirus infected Sf21 cells at 3 uM by filter binding assay relative to control. Put shortly:
as §1

Data set [19] deals with Tyrosine-protein kinase receptor UFO (Homo sapiens) (UniProt P30530). Put plainly: Inhibition of N-terminal His6-tagged recombinant human Axl (473 to end residues) expressed in Sf21 cells at 3 uM by filter binding assay relative to control.

For orientation: IC50 means the point on the concentration scale where inhibition reaches its midpoint. What is called inhibition is the relative decrease from the control value, in per cent.

Sequence of Tyrosine-protein kinase receptor UFO (Homo sapiens) (P30530 whole entry): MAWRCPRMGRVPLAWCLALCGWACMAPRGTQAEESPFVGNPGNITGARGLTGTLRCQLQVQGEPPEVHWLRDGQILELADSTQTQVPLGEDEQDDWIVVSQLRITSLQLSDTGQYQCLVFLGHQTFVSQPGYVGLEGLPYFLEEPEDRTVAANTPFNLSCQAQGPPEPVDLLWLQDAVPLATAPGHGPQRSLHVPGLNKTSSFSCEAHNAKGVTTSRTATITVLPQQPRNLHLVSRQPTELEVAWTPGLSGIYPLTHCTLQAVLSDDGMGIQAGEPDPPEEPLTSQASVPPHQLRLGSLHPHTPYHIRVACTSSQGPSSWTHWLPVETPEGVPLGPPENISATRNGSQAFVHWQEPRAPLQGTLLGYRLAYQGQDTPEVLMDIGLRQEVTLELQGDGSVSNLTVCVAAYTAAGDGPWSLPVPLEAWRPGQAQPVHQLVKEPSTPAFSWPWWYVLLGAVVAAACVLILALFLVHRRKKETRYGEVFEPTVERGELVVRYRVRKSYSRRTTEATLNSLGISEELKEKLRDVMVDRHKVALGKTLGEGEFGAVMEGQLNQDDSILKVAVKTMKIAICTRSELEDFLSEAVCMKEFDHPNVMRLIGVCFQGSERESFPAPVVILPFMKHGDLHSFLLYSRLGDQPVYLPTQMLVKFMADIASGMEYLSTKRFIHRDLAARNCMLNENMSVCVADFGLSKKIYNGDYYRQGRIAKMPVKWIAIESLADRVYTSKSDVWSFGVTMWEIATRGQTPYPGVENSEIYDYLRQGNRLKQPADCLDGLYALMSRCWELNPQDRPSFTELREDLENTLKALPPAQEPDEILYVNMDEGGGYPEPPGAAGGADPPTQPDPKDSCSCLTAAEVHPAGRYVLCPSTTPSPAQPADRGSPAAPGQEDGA
Sequence of Vascular endothelial growth factor receptor 2 (P35968 whole entry): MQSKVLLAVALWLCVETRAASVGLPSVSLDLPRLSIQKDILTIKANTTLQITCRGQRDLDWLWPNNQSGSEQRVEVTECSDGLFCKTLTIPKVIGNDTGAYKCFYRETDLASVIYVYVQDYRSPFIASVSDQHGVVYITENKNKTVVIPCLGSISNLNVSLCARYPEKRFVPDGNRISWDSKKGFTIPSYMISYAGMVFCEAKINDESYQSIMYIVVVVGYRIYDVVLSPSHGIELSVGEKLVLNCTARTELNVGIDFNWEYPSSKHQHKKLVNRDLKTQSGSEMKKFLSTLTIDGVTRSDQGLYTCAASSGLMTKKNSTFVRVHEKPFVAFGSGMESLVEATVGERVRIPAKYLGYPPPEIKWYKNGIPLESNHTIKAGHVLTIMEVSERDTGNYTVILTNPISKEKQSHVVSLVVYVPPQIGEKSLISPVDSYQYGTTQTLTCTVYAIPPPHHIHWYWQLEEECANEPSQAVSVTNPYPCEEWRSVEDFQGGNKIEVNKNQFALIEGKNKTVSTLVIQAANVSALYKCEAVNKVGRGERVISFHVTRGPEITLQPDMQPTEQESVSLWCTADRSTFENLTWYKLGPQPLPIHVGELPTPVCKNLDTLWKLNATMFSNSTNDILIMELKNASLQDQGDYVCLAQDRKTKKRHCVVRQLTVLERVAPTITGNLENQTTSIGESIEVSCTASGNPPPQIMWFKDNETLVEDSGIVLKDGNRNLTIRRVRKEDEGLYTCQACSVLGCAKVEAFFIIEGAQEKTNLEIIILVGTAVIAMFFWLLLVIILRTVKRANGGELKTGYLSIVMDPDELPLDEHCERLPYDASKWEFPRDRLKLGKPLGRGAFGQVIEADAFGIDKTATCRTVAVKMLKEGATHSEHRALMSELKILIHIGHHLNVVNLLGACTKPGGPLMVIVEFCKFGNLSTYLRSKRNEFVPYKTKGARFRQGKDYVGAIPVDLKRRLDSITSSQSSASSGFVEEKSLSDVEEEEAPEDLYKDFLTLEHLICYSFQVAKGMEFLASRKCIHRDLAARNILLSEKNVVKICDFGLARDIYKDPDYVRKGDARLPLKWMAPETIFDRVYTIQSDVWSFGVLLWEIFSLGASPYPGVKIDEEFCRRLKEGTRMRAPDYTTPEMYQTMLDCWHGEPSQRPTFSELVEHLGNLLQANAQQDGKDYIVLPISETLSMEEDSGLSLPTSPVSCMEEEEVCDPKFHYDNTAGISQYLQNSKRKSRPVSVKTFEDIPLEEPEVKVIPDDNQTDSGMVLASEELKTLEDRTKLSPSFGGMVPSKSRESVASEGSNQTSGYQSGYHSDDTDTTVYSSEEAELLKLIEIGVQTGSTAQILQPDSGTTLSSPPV
Sequence of Receptor tyrosine-protein kinase erbB-4 (Q15303 whole entry, the tested form may be a part): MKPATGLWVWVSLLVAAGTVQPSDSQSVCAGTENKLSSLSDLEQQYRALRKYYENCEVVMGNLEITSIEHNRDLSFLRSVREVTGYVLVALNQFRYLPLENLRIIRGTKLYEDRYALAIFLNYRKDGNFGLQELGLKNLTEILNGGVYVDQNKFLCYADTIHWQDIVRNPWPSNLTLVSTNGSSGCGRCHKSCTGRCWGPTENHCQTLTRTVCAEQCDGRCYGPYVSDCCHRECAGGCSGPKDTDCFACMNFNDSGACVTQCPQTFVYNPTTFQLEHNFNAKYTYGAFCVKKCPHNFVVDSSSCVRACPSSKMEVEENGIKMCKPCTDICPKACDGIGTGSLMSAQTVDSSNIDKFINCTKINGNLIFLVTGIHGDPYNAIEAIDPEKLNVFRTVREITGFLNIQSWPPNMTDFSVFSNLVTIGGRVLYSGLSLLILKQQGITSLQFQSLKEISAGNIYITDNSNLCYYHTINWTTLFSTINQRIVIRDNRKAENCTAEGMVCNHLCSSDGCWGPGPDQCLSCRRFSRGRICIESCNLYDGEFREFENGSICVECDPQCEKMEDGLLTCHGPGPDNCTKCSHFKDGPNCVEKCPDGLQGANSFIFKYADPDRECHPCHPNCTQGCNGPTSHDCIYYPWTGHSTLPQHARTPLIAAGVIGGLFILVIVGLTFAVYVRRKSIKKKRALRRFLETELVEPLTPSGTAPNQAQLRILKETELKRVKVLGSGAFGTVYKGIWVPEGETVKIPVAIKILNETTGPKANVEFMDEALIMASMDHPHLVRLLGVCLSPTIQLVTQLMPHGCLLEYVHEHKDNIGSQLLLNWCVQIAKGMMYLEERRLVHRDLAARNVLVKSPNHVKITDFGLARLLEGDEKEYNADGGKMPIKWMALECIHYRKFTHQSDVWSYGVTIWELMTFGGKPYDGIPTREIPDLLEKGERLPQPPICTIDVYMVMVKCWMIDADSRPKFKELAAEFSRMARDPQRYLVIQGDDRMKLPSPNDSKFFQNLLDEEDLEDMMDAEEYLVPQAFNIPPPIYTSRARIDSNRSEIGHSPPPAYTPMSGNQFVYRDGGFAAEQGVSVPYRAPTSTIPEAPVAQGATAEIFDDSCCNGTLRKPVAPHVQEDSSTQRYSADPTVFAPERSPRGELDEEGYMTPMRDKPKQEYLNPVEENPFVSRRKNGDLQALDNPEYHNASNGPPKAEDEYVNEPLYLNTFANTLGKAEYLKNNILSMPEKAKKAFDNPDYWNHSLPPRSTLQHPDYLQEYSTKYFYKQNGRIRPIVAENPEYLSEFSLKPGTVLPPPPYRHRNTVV
Sequence of Serine/threonine-protein kinase TBK1 (Homo sapiens) (Q9UHD2 whole entry): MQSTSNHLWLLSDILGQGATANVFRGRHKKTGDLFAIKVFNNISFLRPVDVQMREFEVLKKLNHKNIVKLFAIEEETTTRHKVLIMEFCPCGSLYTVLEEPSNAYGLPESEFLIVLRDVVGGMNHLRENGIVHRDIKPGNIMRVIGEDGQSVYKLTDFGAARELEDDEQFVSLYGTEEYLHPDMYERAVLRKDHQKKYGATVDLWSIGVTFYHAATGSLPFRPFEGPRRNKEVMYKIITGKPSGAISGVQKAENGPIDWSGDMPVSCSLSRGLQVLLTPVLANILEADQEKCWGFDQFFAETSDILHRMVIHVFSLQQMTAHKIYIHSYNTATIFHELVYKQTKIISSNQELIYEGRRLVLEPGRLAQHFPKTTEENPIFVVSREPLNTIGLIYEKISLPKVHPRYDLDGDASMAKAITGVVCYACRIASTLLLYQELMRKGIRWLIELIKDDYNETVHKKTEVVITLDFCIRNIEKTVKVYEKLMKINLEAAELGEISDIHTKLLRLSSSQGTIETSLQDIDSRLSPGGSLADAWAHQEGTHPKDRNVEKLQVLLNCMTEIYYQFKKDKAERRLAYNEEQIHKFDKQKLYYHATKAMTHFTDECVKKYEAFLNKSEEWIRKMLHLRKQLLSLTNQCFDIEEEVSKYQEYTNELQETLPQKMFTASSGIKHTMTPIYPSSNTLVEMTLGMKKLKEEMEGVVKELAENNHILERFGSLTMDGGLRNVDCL
Sequence of Serine/threonine-protein kinase BRSK1 (Homo sapiens) (Q8TDC3 whole entry): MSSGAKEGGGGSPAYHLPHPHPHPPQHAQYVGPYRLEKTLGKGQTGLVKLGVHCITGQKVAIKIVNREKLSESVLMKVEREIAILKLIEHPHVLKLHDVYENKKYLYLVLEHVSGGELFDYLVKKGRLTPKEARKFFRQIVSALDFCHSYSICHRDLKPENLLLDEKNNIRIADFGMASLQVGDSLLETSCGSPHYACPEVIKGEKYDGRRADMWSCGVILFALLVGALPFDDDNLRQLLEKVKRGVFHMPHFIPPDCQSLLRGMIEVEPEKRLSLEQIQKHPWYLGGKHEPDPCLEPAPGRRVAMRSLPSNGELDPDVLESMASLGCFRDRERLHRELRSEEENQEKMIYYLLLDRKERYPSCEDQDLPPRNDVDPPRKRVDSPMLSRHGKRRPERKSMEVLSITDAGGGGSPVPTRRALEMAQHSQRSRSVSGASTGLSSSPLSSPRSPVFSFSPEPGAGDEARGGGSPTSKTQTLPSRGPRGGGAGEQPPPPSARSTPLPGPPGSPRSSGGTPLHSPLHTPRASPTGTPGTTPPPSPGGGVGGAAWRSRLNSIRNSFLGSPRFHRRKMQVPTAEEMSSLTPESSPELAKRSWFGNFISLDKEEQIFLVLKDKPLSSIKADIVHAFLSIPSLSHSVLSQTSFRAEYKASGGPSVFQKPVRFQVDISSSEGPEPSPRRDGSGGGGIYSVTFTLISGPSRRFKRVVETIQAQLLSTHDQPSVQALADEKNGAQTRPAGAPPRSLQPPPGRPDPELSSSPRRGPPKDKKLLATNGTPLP

With `CCc1cc(Nc2nccc(-c3c(-c4ccc(OC)c(C(=O)Nc5c(F)cccc5F)c4)nc4ccccn34)n2)c(OC)cc1N1CCC(N2CCN(S(C)(=O)=O)CC2)CC1`, the IC50 in data set [1] was 1.21 µM; in [2], 13 µM; in data set [3] it was more than 2 µM; in data set [5] it was more than 10 µM; in data set [7], 3.2 µM; in data set [8], 2.85 µM. The IC50 in data set [13] was 4.34 µM; in data set [17], more than 25 µM. Moreover, the inhibition in the data set filed under Rattus norvegicus came out at 0%; in [4], 1%; in data set [6] it was 0%; in data set [11] it was 22%; in data set [12], 24%; in data set [14], 1%. For the same molecule, the inhibition is 1% in data set [15], -8% in data set [16], 34% in data set [18] and 1% in data set [19]. In addition, the Activity in the data set on COLO 205 was 12%; in data set [9], “Non-Toxic”. In addition, in [10], the inhibition at 0.3 µM was determined as 0%.
